Legend:
[1] = Inhibition of glutamate-induced excitotoxicity in rat E18 cells assessed as reduction in cell death at 5 uM pretreated for 24 hrs before glutamate challenge measured after 24 hrs by MTT assay; assay type: functional
In short: (§1)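 Rat E18 primary cortical cells cultured 8-10 days in neurobasal medium, pretreated 24 h with compound (tested at 0.1-80 μM, DMSO <5 μL/mL medium), then glutamate 0.5 μM (in PBS pH 7.4) added for a further 24 h with compound still present. Viability by MTT formazan photometry; reduction in cell death vs glutamate-only control, mean ± SEM, ANOVA/Dunnett, p < 0.05.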

[2] = Inhibition of glutamate-induced excitotoxicity in rat E18 cells assessed as reduction in cell death at 10 uM pretreated for 24 hrs before glutamate challenge measured after 24 hrs by MTT assay; assay type: functional; in short: as §1
Rattus norvegicus = assay: Neuroprotective effect against traumatic brain injury-induced cerebral edema in rat assessed as decrease in edema level at 8 mg/kg administered intraperitoneally 1 hr post-TBI followed by second sc dose at 6 hrs post-TBI measured after 24 hrs relative to control; assay type: functional; parameters: scale not given: the % may be the effect or the level left; details: route intraperitoneal at 1 h, then subcutaneous at 6 h
In short: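 Bilateral medial frontal cortex contusion made with a pneumatic impactor in rats under isoflurane (5% induction, 2% maintenance, N₂O/O₂), body temperature held with a heating blanket. Dosing: 8 mg/kg in 22.5% w/v 2-hydroxypropyl-β-cyclodextrin, IP at 1 h, then SC at 6 h. Sham and vehicle groups included. At 24 h, pentobarbital overdose; pericontusional tissue dried at 60 °C, 0.3 atm for 24 h. Water % = (wet−dry)/wet×100; decrease vs vehicle, mean ± SEM.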

[3] = Solubility in phosphate buffered saline; assay type: physicochemical
In short: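 Compound added in small portions to phosphate buffered saline at room temperature with stirring until a visible saturation end point; solubility reported as mg/mL.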

[4] = Inhibition of glutamate-induced excitotoxicity in rat E18 cells assessed as reduction in cell death at 80 uM pretreated for 24 hrs before glutamate challenge measured after 24 hrs by MTT assay; assay type: functional
In short: (§2)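 Rat E18 primary cortical neurons cultured 8-10 days in neurobasal medium, pretreated 24 h with compound (0.1-80 μM, DMSO, final DMSO <5 μL/mL), then glutamate 0.5 μM (in PBS pH 7.4) for 24 h with compound still present. Viability read by MTT formazan photometry; % reduction in cell death vs glutamate control, mean ± SEM, ANOVA with Dunnett's test.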

[5] = Inhibition of glutamate-induced excitotoxicity in rat E18 cells assessed as reduction in cell death at 20 uM pretreated for 24 hrs before glutamate challenge measured after 24 hrs by MTT assay; assay type: functional; in short: as §2
[6] = phosphate buffered saline, read-out: solubility

Structure (SMILES): CC(C)[C@H](N)C(=O)O[C@@H](C)[C@H]1CC[C@H]2[C@@H]3CCC4=CC(=O)CC[C@]4(C)[C@H]3CC[C@]12C
- inhibition at 5 µM [1]: 23%
- inhibition at 10 µM [2]: 30%

Structure (SMILES): CC(=O)[C@H]1CC[C@H]2[C@@H]3CC[C@@H]4C[C@H](OC(=O)[C@@H](N)C(C)C)CC[C@]4(C)[C@H]3CC[C@]12C.Cl
- Activity (Rattus norvegicus): 31%
- solubility [3, 6]: 300 µg/mL

Structure (SMILES): CC(=O)[C@H]1CC[C@H]2[C@@H]3CCC4=C[C@@H](OC(=O)[C@@H](N)C(C)C)CC[C@]4(C)[C@H]3CC[C@]12C.Cl
- solubility [3, 6]: 3850 µg/mL
- inhibition at 5 µM [1]: 8%

Structure (SMILES): CC(=O)[C@H]1CC[C@H]2[C@@H]3CCC4=C[C@@H](OC(=O)[C@H](C)N)CC[C@]4(C)[C@H]3CC[C@]12C.Cl
- solubility [3, 6]: 3340 µg/mL
- inhibition at 5 µM [1]: 13%

Structure (SMILES): CC(=O)[C@H]1CC[C@H]2[C@@H]3CC[C@@H]4C[C@@H](OC(=O)[C@@H](N)C(C)C)CC[C@]4(C)[C@H]3CC[C@]12C.Cl
- Activity (Rattus norvegicus): 11%
- solubility [3, 6]: < 50 µg/mL

Structure (SMILES): CC(=O)[C@H]1CC[C@H]2[C@@H]3CC[C@H]4C[C@H](O)CC[C@]4(C)[C@H]3CC[C@]12C [BREXANOLONE]
- solubility [3, 6]: < 50 µg/mL
- inhibition at 5 µM [1]: -3%
- inhibition at 80 µM [4]: 40%

Structure (SMILES): CC(=O)[C@H]1CC[C@H]2[C@@H]3CC[C@H]4C[C@H](OC(=O)[C@@H](N)C(C)C)CC[C@]4(C)[C@H]3CC[C@]12C.Cl
- Activity (Rattus norvegicus): 49%
- solubility [3, 6]: < 50 µg/mL

Structure (SMILES): CC(=O)[C@H]1CC[C@H]2[C@@H]3CCC4=C[C@@H](OC(=O)[C@@H](N)Cc5c[nH]c6ccccc56)CC[C@]4(C)[C@H]3CC[C@]12C
- inhibition at 5 µM [1]: 1%

Structure (SMILES): CC(=O)[C@H]1CC[C@H]2[C@@H]3CC[C@H]4C[C@@H](OC(=O)[C@@H](N)C(C)C)CC[C@]4(C)[C@H]3CC[C@]12C.Cl
- Activity (Rattus norvegicus): 40%
- solubility [3, 6]: < 50 µg/mL

Structure (SMILES): CC(=O)[C@H]1CC[C@H]2[C@@H]3CCC4=C[C@@H](OC(=O)[C@@H]5CCCN5)CC[C@]4(C)[C@H]3CC[C@]12C.Cl
- solubility [3, 6]: 1530 µg/mL
- inhibition at 5 µM [1]: 15%

Structure (SMILES): CC(=O)[C@H]1CC[C@H]2[C@@H]3CCC4=C/C(=N\OC(=O)[C@@H](N)C(C)C)CC[C@]4(C)[C@H]3CC[C@]12C.Cl
- Activity (Rattus norvegicus): 75%
- solubility [3, 6]: 15200 µg/mL
- inhibition at 5 µM [1]: 34%

Structure (SMILES): CC(=O)[C@H]1CC[C@H]2[C@@H]3CCC4=C[C@@H](OC(=O)[C@@H](N)Cc5ccccc5)CC[C@]4(C)[C@H]3CC[C@]12C.Cl
- solubility [3, 6]: 610 µg/mL

Structure (SMILES): CC(=O)[C@H]1CC[C@H]2[C@@H]3CCC4=CC(=O)CC[C@]4(C)[C@H]3CC[C@]12C [PROGESTERONE]
- Activity (Rattus norvegicus): 60%
- inhibition at 20 µM [5]: 42%
- solubility [3, 6]: < 50 µg/mL
- inhibition at 5 µM [1]: 4%

Structure (SMILES): CC(=O)[C@H]1CC[C@H]2[C@@H]3CCC4=C/C(=N/OC(=O)[C@@H](N)C(C)C)CC[C@]4(C)[C@H]3CC[C@]12C.Cl
- Activity (Rattus norvegicus): 57%
- solubility ([3]; buffer): 13000 µg/mL
- inhibition at 5 µM [1]: 27%

Reference: ChEMBL document CHEMBL1154190, “Development and screening of water-soluble analogues of progesterone and allopregnanolone in models of brain injury” (J Med Chem, 2009)
